The values that follow come from PubChem BioAssay.

Calls of active or inactive are those of the source.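 Rule for the calls, unless noted: active = Her2 level under about 52% in both replicate screens, with viability over 70% of control (limit read from the data); inconclusive = Her2 under the limit in one screen only, or viability under 70%; inactive = Her2 level above the set limit.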

Assay [1] in a line: Her2 expression decrease, cell viability multiplex – SKBR3 breast tumor cells, AlphaScreen, ATP viability, primary screen (AID 461).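 For Her2 level: lower value means less Her2 protein in the cells.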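 For viability: percent of carrier control wells set as 100% viability.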 To be noted: SKBR3 Her2 protein level, 18-24 h, measured here: SKBR3 viability, ATP luminescence, at 10 µM.
The target of assay [2] is Receptor tyrosine-protein kinase erbB-2 (Homo sapiens) (UniProt P04626). The assay is described as above. To be noted: 18-24 h, at 10 µM, stronger effect = lower value.
Receptor tyrosine-protein kinase erbB-2 (Homo sapiens), sequence (P04626 whole entry, looked up): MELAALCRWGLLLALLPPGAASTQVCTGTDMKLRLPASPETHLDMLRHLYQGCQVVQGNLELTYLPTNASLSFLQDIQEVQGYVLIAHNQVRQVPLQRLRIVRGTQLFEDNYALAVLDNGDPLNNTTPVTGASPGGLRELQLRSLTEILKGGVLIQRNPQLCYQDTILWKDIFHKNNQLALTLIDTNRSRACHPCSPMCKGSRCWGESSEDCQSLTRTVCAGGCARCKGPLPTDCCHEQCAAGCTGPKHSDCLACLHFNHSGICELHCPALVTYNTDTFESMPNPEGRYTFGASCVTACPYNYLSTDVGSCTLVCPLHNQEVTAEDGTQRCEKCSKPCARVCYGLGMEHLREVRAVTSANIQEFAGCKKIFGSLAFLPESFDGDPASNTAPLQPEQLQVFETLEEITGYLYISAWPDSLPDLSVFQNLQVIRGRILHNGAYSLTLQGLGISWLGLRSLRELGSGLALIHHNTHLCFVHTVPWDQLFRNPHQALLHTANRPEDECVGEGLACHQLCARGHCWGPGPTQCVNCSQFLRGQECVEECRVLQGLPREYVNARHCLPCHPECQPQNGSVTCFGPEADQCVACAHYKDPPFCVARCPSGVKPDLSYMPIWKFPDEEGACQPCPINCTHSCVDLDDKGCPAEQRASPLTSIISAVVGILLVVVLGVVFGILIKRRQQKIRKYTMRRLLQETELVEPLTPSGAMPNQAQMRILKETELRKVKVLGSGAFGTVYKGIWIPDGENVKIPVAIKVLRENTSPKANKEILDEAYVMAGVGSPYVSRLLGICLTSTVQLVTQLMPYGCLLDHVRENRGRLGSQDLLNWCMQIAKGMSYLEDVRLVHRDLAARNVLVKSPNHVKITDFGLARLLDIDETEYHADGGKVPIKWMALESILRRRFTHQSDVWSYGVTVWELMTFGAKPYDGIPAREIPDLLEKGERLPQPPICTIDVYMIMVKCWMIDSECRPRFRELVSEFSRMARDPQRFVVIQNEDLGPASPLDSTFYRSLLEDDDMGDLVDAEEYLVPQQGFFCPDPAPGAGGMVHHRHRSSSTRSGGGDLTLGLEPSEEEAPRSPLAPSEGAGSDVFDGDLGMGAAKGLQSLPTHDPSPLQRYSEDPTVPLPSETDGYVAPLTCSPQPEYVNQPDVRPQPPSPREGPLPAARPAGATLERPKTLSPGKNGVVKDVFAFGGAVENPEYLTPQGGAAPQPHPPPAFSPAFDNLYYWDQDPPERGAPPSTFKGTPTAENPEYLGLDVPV
Assay [3] in a line: reduced viability of SK-BR-3 breast cancer cells – cell-based, 24 h, human, pilot screen (AID 572;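 active = viability at or below 10% of carrier control in both of two separate runs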;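 note: compound exposure lasted between 18 and 24 h rather than exactly 24 h; 100% = carrier-treated control wells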). Particulars: SK-BR-3 viability, CellTiter-Glo luminescence, at 10 µM, stronger effect = lower value.
Assay [4] in a line: HUVEC growth inhibition – cell-based, human, primary screen (AID 575;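 active = viability at or below 30% in both replicate assays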;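 note: 100% = median of untreated cell wells with 0.1% DMSO on each plate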). Particulars: HUVEC proliferation, CellTiter-Glo luminescence, 72 h; at 10 µM; stronger effect = lower value. The method in brief:
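System: primary human umbilical vein endothelial cells; Quantity: 1250 endothelial cells in each well; Buffer or medium: supplemented EBM, 2% fetal bovine serum; Doses: one dose, 10 µM final, 0.1% DMSO; Incubation: 72 h compound incubation; Technique: ATP-based CellTiter-Glo luminescent read; Evaluation: percent of median DMSO-control luminescence; Controls: vehicle and MePR control wells.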
For orientation: ATP-based viability assays read luminescence as a measure of living cells.

Assay [5] is described as follows: H69AR cell proliferation blockers – human, duplicate replicates, primary screen (AID 580;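 active = viability at or under a set limit in both replicates, limit being median viability minus 3 SD, cut at about 48% in these data, passing the limit was not always enough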;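 note: 100% = mean luminescence of untreated wells and 0% = no signal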). Particulars: H69AR lung tumor cells viability, ATP luminescence, 72 h; at 10 µM; stronger effect = lower value.
Assay [6] can be described thus: MRP1 drug-resistance reversers in H69AR cells – cell-based, doxorubicin co-treatment, pilot screen (AID 601;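 active = viability loss from added drug above about 55%, and viability with drug at most 40%, in both replicates, limit read from the data, passing the limit was not always enough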). Particulars: CellTiter-Glo, 72 h, at 10 µM; for differential viability (reversal): stronger effect = higher value.
Assay [7] can be described thus: yeast transport mutant growth inhibition pilot in 384-well plates, post-Golgi transport modulator project (AID 636; in the data active = inhibition above about 31%). To be noted: absorbance 615 nm, about 18 h, stronger effect = higher value.
A short description of assay [8]: growth suppression of yeast trafficking mutant, preliminary HTS, modulators of trafficking downstream of Golgi apparatus project, 1536-format plate, OD 615 nm (AID 637; in the data active = inhibition above about 30%). To be noted: yeast transport mutant growth, absorbance 615 nm, 18 h; stronger effect = higher value.
The mark [9] stands for this setting: H69AR cells + 2 uM doxorubicin, measured here: viability with 2 uM doxorubicin, stronger effect = lower value.
Setting [10] is: H69AR cells, compound alone cytotoxicity.

By viability is commonly meant a read-out of living cells in per cent, often relative to untreated cells. The inhibition is the drop in the measured response relative to a control, in per cent. Consider `COCCNC(=O)CN1CCN(C(c2ccccc2)c2ccccc2)CC1`, for which the viability in assay [1] is 86%; in assay [3], 86% (inactive); in assay [4], 84.3% (inactive); in assay [5], 93.1% (inactive); in assay [6] (setting [9]), 92.2%; in assay [6] (setting [10]), 93.1%. Moreover, the Her2 level in assay [2] was 117% (inactive). Also, in assay [6] (H69AR cells + 2 uM doxorubicin), the differential viability (reversal) is 0.91% (inactive). The inhibition in assay [7] is -0.39% (inactive); in assay [8], -5.08% (inactive).

As to `O=C(OCc1cc2ccccc2[nH]c1=O)c1ccco1`, the viability in assay [1] was 106%; in assay [3], 106% (inactive); in assay [4] it was 95.9% (inactive); in assay [5], 100% (inactive); in assay [6] (setting [9]) it was 93.3%; in assay [6] (setting [10]), 100%. Besides, the Her2 level in assay [2] is 114% (inactive). In assay [6] (H69AR cells + 2 uM doxorubicin), the differential viability (reversal) is 6.74% (inactive). The values for the inhibition in assay [7] and in assay [8] were -1.43% (inactive) and -6.67% (inactive), respectively.

Take `Nc1nnc(C(=O)c2ccccc2N)s1`: the viability in assay [1] is 108%; in assay [3], 108% (inactive); in assay [4], 102% (inactive); in assay [5] it was 96.3% (inactive); in assay [6] (setting [9]) it was 90.9%; in assay [6] (setting [10]), 96.3%. In assay [2], the Her2 level is 91% (inactive). The differential viability (reversal) in assay [6] (H69AR cells + 2 uM doxorubicin) was 5.43% (inactive). In addition, the results for the inhibition in assay [7] and in assay [8] were -1.04% (inactive) and 3.93% (inactive), respectively.

Take `CCOC(=O)CSc1nc(N)c2c3c(sc2n1)CCCC3`: the viability in assay [1] was 104%; in assay [3] it was 104% (inactive); in assay [4], 78.7% (inactive); in assay [5], 89.3% (inactive); in assay [6] (setting [9]), 89.3%; in assay [6] (setting [10]), 89.3%. The Her2 level in assay [2] is 96.5% (inactive). Also, the differential viability (reversal) in assay [6] (H69AR cells + 2 uM doxorubicin) was 0.02% (inactive). Further, the results for the inhibition in assay [7] and in assay [8] were 0.8% (inactive) and 2.58% (inactive), respectively.

Consider `CCOC(=O)C1C2C=CC3(CN(c4cccc(Cl)c4)C(=O)C13)O2` (stereo not given), for which the viability in assay [1] is 86%; in assay [3], 86% (inactive); in assay [4], 91.2% (inactive); in assay [5], 97.5% (inactive); in assay [6] (setting [9]), 96.3%; in assay [6] (setting [10]), 97.5%. Also, the Her2 level in assay [2] is 80% (inactive). For the same molecule, the differential viability (reversal) in assay [6] (H69AR cells + 2 uM doxorubicin) is 1.17% (inactive). Besides, the figures for the inhibition in assay [7] and in assay [8] were -4.4% (inactive) and 0.17% (inactive), respectively.

`CCC1(C)Cc2c(C#N)c(N)n(-c3ccccc3)c(=O)c2CO1` (stereo not given): the viability in assay [1] is 100%; in assay [3] it was 100% (inactive); in assay [4] it was 104% (inactive); in assay [5], 109% (inactive); in assay [6] (setting [9]) it was 89.7%; in assay [6] (setting [10]), 109%. The Her2 level in assay [2] is 106% (inactive). The differential viability (reversal) in assay [6] (H69AR cells + 2 uM doxorubicin) is 19.4% (inactive). Besides, the inhibition in assay [7] is -0.13% (inactive); in assay [8] it was -3.64% (inactive).

Consider `N#CC1=C(SCC(=O)NC2CCCCC2)NC(=O)CC1c1ccco1` (stereo not given), for which the viability was 113% in assay [1]; 113% (inactive) in assay [3]; 74.8% (inactive) in assay [4]; 30.6% (active) in assay [5]; 83.1% in assay [6] (setting [9]); 30.6% in assay [6] (setting [10]). Moreover, the Her2 level in assay [2] was 98% (inactive). Further, the differential viability (reversal) in assay [6] (H69AR cells + 2 uM doxorubicin) is -52.5% (inactive). Also, the inhibition was -6.53% (inactive) in assay [7] and 0.97% (inactive) in assay [8].

For `CCOC(=O)N1CCN(C(=O)CSc2cc(C)nc3c(-c4ccccc4OC)c(C)nn23)CC1`, the viability in assay [1] is 79.5%; in assay [3], 79.5% (inactive); in assay [4], 94% (inactive); in assay [5] it was 73.3% (inactive); in assay [6] (setting [9]), 24.8%; in assay [6] (setting [10]), 73.3%. Moreover, in assay [2], the Her2 level is 90% (inactive). Also, the differential viability (reversal) in assay [6] (H69AR cells + 2 uM doxorubicin) is 48.5% (inactive). Moreover, the figures for the inhibition in assay [7] and in assay [8] were -0.26% (inactive) and -1.43% (inactive), respectively.

On to `CCOc1ccc(NC(=O)c2ccc3c(c2)N(Cc2ccc(F)cc2)C(=O)CS3=O)cc1` (stereo not given), for which the viability is 90% in assay [1]; 90% (inactive) in assay [3]; 70.4% (inactive) in assay [4]; 90% (inactive) in assay [5]; 78.6% in assay [6] (setting [9]); 90% in assay [6] (setting [10]). Moreover, the Her2 level in assay [2] was 81.5% (inactive). The differential viability (reversal) in assay [6] (H69AR cells + 2 uM doxorubicin) is 11.4% (inactive). Moreover, the inhibition was -1.07% (inactive) in assay [7] and -0.17% (inactive) in assay [8].

For the molecule `CCOc1ccc(OCC)c(NC(=O)CCCN2C(=O)c3cccnc3C2=O)c1`, the viability was 110% in assay [1]; 110% (inactive) in assay [3]; 110% (inactive) in assay [4]; 85.8% (inactive) in assay [5]; 88.3% in assay [6] (setting [9]); 85.8% in assay [6] (setting [10]). In addition, the Her2 level in assay [2] was 128% (inactive). Also, the differential viability (reversal) in assay [6] (H69AR cells + 2 uM doxorubicin) is -2.52% (inactive). In addition, the inhibition in assay [7] was 0.81% (inactive); in assay [8], 7.14% (inactive).

Take `O=C1CCCC2=C1C(c1ccc(Br)cc1)c1c([nH]c(=S)[nH]c1=O)N2` (stereo not given): the viability in assay [1] was 84%; in assay [3], 84% (inactive); in assay [4] it was 99.3% (inactive); in assay [5] it was 91.7% (inactive); in assay [6] (setting [9]) it was 85.1%; in assay [6] (setting [10]), 91.7%. For the same molecule, in assay [2], the Her2 level is 112% (inactive). In addition, the differential viability (reversal) in assay [6] (H69AR cells + 2 uM doxorubicin) was 6.69% (inactive). For the same molecule, the inhibition in assay [7] was -4.47% (inactive); in assay [8], 8.67% (inactive).

Regarding `Cc1ccc(-n2c(=O)c(C#N)cc3c(=O)n4ccccc4nc32)cc1`, the viability in assay [1] was 100%; in assay [3] it was 100% (inactive); in assay [4], 62.1% (inactive); in assay [5], 97% (inactive); in assay [6] (setting [9]), 89.6%; in assay [6] (setting [10]) it was 97%. Moreover, the Her2 level in assay [2] was 84.5% (inactive). Further, the differential viability (reversal) in assay [6] (H69AR cells + 2 uM doxorubicin) was 7.35% (inactive). Moreover, the inhibition is -4.59% (inactive) in assay [7] and 2.06% (inactive) in assay [8].

In the case of `COc1ccccc1Nc1nc(N)nc(CSc2nccc(C)n2)n1`, the viability was 99% in assay [1]; 99% (inactive) in assay [3]; 107% (inactive) in assay [4]; 91% (inactive) in assay [5]; 85.7% in assay [6] (setting [9]); 91% in assay [6] (setting [10]). Besides, the Her2 level in assay [2] is 90.5% (inactive). Further, the differential viability (reversal) in assay [6] (H69AR cells + 2 uM doxorubicin) is 5.23% (inactive). In addition, the inhibition in assay [7] is -3.82% (inactive); in assay [8], 0% (inactive).

Regarding `c1ccc(-n2nnnc2OCCOc2nnnn2-c2ccccc2)cc1`, the viability was 92% in assay [1]; 92% (inactive) in assay [3]; 82.2% (inactive) in assay [4]; 80.4% (inactive) in assay [5]; 86.5% in assay [6] (setting [9]); 80.4% in assay [6] (setting [10]). Moreover, in assay [2], the Her2 level was 106% (inactive). The differential viability (reversal) in assay [6] (H69AR cells + 2 uM doxorubicin) is -6.12% (inactive). For the same molecule, the inhibition was -2.24% (inactive) in assay [7] and 9.18% (inactive) in assay [8].
